In the library only some 3% were active in any assay of this set; here they are far more common.
SENP8 block-1 = blocks human SENP8 cleavage of Nedd8 substrate | Q96LD8 | recombinant SENP8, Nedd8 substrate fluorescence | inhibition, % at 20 µM | hit rate 0.64% among 360,000; in the data active = inhibition mostly above about 40%, no sharp cut-off; inactive = mostly below about 27%
Target sequence (Q96LD8 whole entry, looked up): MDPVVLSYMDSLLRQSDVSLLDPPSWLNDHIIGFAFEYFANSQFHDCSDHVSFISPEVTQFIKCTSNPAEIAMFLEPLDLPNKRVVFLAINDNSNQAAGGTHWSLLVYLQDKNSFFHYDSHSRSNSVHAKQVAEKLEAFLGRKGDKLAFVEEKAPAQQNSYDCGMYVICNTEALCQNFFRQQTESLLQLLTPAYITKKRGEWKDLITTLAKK
UBC13 inh = human UBC13 polyubiquitination inhibition; hit rate 0.47% among 330,000; AID 485273; inhibition, % at 20 µM; UBC13 polyubiquitin chain formation, TR-FRET; in the data active = inhibition above about 45%, passing the limit was not always enough; inconclusive = no clear call, values can overlap the other calls
SENP6 inh = blocks the human protease SENP6; Recombinant SENP6 catalytic domain, aminoluciferin luminescence; inhibition, % at 10 µM; hit rate 1.8% among 330,000; AID 2599;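 active = inhibition above about 50% at the single tested dose, limit read from the data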
SENP7 inh = inhibitors of human SENP7 protease | Q9BQF6 | hit rate 1.5% among 330,000 | inhibition, % at 5 µM | recombinant SENP7, Z-RLRGG-aminoluciferin luminescence, 40 min;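 active = inhibition above about 50% at the single test dose, limit read from the data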
Target sequence (Q9BQF6 706-1050 limits assumed): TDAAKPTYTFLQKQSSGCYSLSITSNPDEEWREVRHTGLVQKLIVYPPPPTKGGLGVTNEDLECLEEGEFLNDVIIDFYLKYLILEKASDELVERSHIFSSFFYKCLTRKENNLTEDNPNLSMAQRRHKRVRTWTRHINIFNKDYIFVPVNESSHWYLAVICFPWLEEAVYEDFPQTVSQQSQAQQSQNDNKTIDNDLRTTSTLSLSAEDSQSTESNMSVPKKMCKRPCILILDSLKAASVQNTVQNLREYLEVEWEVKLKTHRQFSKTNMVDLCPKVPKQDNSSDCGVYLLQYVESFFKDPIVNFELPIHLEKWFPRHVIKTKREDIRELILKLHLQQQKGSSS
SENP8 block-2 = blocks the human protease SENP8; inhibition, % at 10 µM; hit rate 1.2% among 330,000; Q96LD8; purified SENP8, Z-RLRGG-aminoluciferin cleavage, luminescence; in the data active = inhibition above about 50%
Apaf-1 inh = human Apaf-1 inhibition | O14727 | reconstituted apoptosome caspase-3 activity, DEVD-Rh110 fluorescence | inhibition, % at 20 µM | hit rate 0.71% among 330,000 | AID 489030; active = inhibition of at least 40% at 20 µM
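Material: cell-free apoptosome with Apaf-1, procaspase-3 and caspase-9; Buffer or medium: Hepes pH 7.5 with detergent and BSA; Reagent: cytochrome c trigger plus (Z-DEVD)2-Rh110 caspase-3 substrate; Times: compound with Apaf-1, dATP, procaspase-3 30 min, then 50 min reaction, room temperature; Technique: Rh110 fluorescence intensity.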
SENP8 confirm = human SENP8 inhibition, confirmed. shares compounds with SENP7 inh. Recombinant SENP8, Z-RLRGG-aminoluciferin luminescence, 60 min. inhibition, % at 12.5 µM. hit rate 40% among 6,200. AID 488912;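 active = mean inhibition across replicates above about 50%, limit read from the data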
SENP6 conf = confirmation of human SENP6 protease inhibitors | shares compounds with SENP7 inh | recombinant SENP6, Z-RLRGG-aminoluciferin luminescence | inhibition, % at 12.5 µM | hit rate 58% among 6,200
SENP7 conf = human SENP7 inhibition, confirmed; inhibition, % at 12.5 µM; AID 488917; recombinant SENP7, Z-RLRGG-aminoluciferin luminescence, 40 min; hit rate 69% among 6,200; shares compounds with SENP7 inh
Casp3 SENP sel = caspase-3 inhibition (SENP selectivity assay); shares compounds with SENP7 inh; purified caspase-3, Z-DEVD-aminoluciferin luminescence, 60 min; inhibition, % at 12.5 µM; hit rate 60% among 6,200; AID 488918;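 active = mean inhibition above about 50%, limit read from the data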
Luc interf = interferes with luciferase luminescence in SENP counter-screen; shares compounds with SENP7 inh; Pre-incubated SENP8/Z-RLRGG-aminoluciferin, luciferase luminescence interference; inhibition, % at 12.5 µM; hit rate 39% among 6,200;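 active = mean inhibition above about 50% when retested at one dose, limit read from the data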
Numbers stand for hits; – = inactive; ? = inconclusive; · = not tested or not shown.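 Rule for the calls, unless noted: active = mean inhibition above about 50% in the one-dose retest (limit read from the data); inactive = the rest.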

SMILES	SENP8 block-1	UBC13 inh	SENP6 inh	SENP7 inh	SENP8 block-2	Apaf-1 inh	SENP8 confirm	SENP6 conf	SENP7 conf	Casp3 SENP sel	Luc interf
O=C(Nc1ccccc1C(=O)O)c1ccccc1	–	–	–	–	–	–	·	·	·	·	·
COc1ccc(-c2cc(-c3ccccc3O)[nH]n2)cc1	–	–	97	94	92	–	96	97	102	78	94
Cc1noc(C)c1C(=O)NNc1ccc(C(C)C)cc1	–	–	–	–	–	–	·	·	·	·	·
COc1cccc(NC(=O)c2cc3ccccc3o/c2=N\O)c1	–	–	98	100	96	–	98	99	101	96	97
COc1ccccc1OCC(=O)Nc1ccccn1	–	–	82	86	78	–	78	74	94	93	81
O=C(Nn1cnc2ccccc2c1=O)c1ccc(Cl)c([N+](=O)[O-])c1	–	–	–	–	–	–	·	·	·	·	·
O=C(CCNS(=O)(=O)c1ccc(F)c(F)c1)NCCN1CCOCC1	–	–	–	–	–	–	·	·	·	·	·
CCCCOC(=O)Cn1c(=O)n(CC(=O)OCCCC)c2ccccc21	–	–	–	–	–	–	·	·	·	·	·
CCC(C(=O)NCCC(C)C)n1ccc2cc(S(=O)(=O)N3CCCCC3)ccc21 (centres undefined)	–	–	–	–	–	–	·	·	·	·	·
COc1ccccc1CNS(=O)(=O)c1cc(CN2C(=O)c3cccnc3C2=O)ccc1OC	–	–	–	–	–	–	·	·	·	·	·
Cc1cccc(Nc2nc3c(s2)CCCC3)c1	–	·	·	·	·	·	·	·	·	·	·
COc1ccc(NC(=O)c2cc3ccccc3o2)cc1	–	–	64	–	–	–	–	–	71	50	–
O=c1c2ccccc2nc(-c2ccco2)n1Cc1ccccc1	–	–	76.9	69.2	62.8	–	79.2	76.0	89.0	77.6	77.2
O=C(/C=C/c1ccccc1Cl)Nc1ccccc1	–	–	97.4	98.5	96.1	–	–	99.2	102.7	94.4	95.1
CCOC(=O)N1CCN(C(=O)c2ccc(S(=O)(=O)Nc3ccccc3)cc2)CC1	–	–	–	–	–	–	·	·	·	·	·
Cc1cccc(C)c1OCc1cc(C(=O)N2CCN(c3ccccn3)CC2)no1	–	–	–	–	–	–	·	·	·	·	·
COc1ccccc1NC(=O)Nc1ccc(N2CCOCC2)cc1	–	–	63.5	55.6	–	–	64.8	61.7	87.2	79.6	65.7
CCOC(=O)c1ccc(NC(=O)c2ccnn2C)cc1	–	–	67.7	58.5	59.4	–	–	–	–	–	–
CC(=O)Nc1ccc(N=NC2C(=O)N(C(N)=S)N=C2C)cc1 (centres undefined)	–	–	70.2	62.9	61.1	–	64.3	63.9	89.7	90.0	–
COc1ccc(C(=O)COc2cccc(NC(=O)c3ccco3)c2)cc1	–	–	–	–	–	–	·	·	·	·	·
COc1cccc(NC(=O)c2ccccc2Oc2ccccc2)c1	–	–	–	–	–	–	·	·	·	·	·
NC(=S)N1OC[C@@H]2COc3ccc4ccccc4c3[C@@H]21	–	–	–	–	–	–	·	·	·	·	·
O=C(Nc1ccccc1)c1ccc(COc2ccccc2)cc1	–	–	–	64	–	–	–	–	–	–	–
Cc1ccccc1OCCC(=O)N1CCN(S(=O)(=O)c2ccc(Cl)cc2)CC1	–	–	–	–	–	–	·	·	·	·	·
COc1ccc(C2=NN(C(C#N)c3ccc(OC)c(OC)c3)C(c3ccccc3)C2)cc1 (centres undefined)	–	–	75	65	–	–	–	–	–	–	–
SMILES	SENP8 block-1	UBC13 inh	SENP6 inh	SENP7 inh	SENP8 block-2	Apaf-1 inh	SENP8 confirm	SENP6 conf	SENP7 conf	Casp3 SENP sel	Luc interf
COc1ncccc1-c1nnn(-c2ccc(C)cc2)n1	–	–	78	80	70	–	78	81	96	82	79
CC(=O)c1ccc(N(CC(=O)NC2CCCC2)C(=O)CNC(=O)c2ccco2)cc1	–	–	–	–	–	–	·	·	·	·	·
COc1cccc(/C=N/Nc2snc(SC)c2C#N)c1O	–	–	99	96	96	–	95	98	100	94	79
CSc1nc2ccc(NC(=O)c3ccc(F)c(F)c3)cc2s1	–	–	56	74	–	–	–	–	–	–	–
CC(C)(C)NC(=O)CSc1nc2cccnc2n1C1CCCCC1	–	–	–	–	–	–	·	·	·	·	·
Cc1[nH]n(-c2cccc(Cl)c2)c(=O)c1C=NCc1ccco1	–	–	52	–	–	–	–	–	–	–	–
Cc1ccccc1NS(=O)(=O)c1ccc(C)c(NS(C)(=O)=O)c1C	–	–	–	–	–	–	·	·	·	·	·
CSc1nc2nc(-c3ccccc3)cc(=O)n2[nH]1	–	–	53.3	–	–	–	–	–	63.8	74.8	50.3
O=C(CSc1nnnn1-c1ccc(F)cc1F)Nc1ccccc1F	–	–	–	–	–	–	·	·	·	·	·
CCOc1ccc(NC(=O)c2c(N)n(C)c(=O)[nH]c2=O)cc1	–	–	58.5	–	–	–	–	–	–	–	–
CCCCNc1c(-c2ccc(OC)c(SC3CCCCC3)c2)nc2cnccn12	–	–	–	–	–	–	·	·	·	·	·
Cn1c(=NC(=O)c2ccccc2[N+](=O)[O-])sc2cccc(F)c21	–	–	–	77	–	–	–	–	–	–	–
O=C(N=Nc1c(O)[nH]c2ccc([N+](=O)[O-])cc12)c1ccccc1Cl	–	–	–	–	–	–	·	·	·	·	·
COc1cccc(-c2cc3nc(-c4ccccc4)cc(=O)n3[nH]2)c1	–	–	87.3	51.5	85.0	–	–	84.7	78.9	84.0	–
Cc1ccccc1NC(=O)c1c(C)cc(=O)oc1C	–	–	–	–	–	–	·	·	·	·	·
CC(C)NCC(O)c1ccc(O)c(O)c1 (centres undefined)	–	–	–	–	–	–	·	·	·	·	·
N#C/C(=C(/O)COc1ccccc1)c1nc2ccccc2s1	–	–	–	–	–	–	·	·	·	·	·
CN(C(=O)c1ccco1)c1nc2c(s1)CCCC2	–	–	–	92	85	–	–	91	101	94	89
CC(=O)Nc1cc(-c2cccnc2)cn2c(-c3ccc(F)cc3)cnc12	–	·	·	·	·	·	·	·	·	·	·
CC(=Nc1ccccc1O)c1sc2ccccc2c1O	–	–	–	–	–	–	·	·	·	·	·
